The record followed here is ChEMBL document CHEMBL3769310, “Scouting new sigma receptor ligands: Synthesis, pharmacological evaluation and molecular modeling of 1,3-dioxolane-based structures and derivatives” (Eur J Med Chem, 2016).

Sigma non-opioid intracellular receptor 1, sequence (Q60492 whole entry): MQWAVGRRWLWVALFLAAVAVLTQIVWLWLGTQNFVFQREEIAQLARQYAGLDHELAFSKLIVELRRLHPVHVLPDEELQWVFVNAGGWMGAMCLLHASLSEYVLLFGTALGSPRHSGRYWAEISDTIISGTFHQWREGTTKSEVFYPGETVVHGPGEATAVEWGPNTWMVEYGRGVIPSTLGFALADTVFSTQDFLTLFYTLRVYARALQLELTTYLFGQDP

The first experiment concerns the target Sigma non-opioid intracellular receptor 1 (Cavia porcellus, UniProt Q60492). Kind of experiment: Displacement of [3H]-(+)-pentazocine from sigma-1 receptor in guinea pig brain membranes after 150 mins by liquid scintillation counting method. The class given is cell membranes, Membrane. On the technique in general: Displacement assays read how much labelled ligand stays bound in the presence of the test substance.
In general, Ki refers to the equilibrium dissociation constant of an inhibitor or competing ligand from its target. In the case of `c1ccc(CN2CCN(CCOC(c3ccccc3)c3ccccc3)CC2)cc1`, the Ki is 20.4 nM.
The same measure, in the same setting: then `c1ccc(CC2CCN(CC3COC4(CCCCC4)O3)CC2)cc1` (centres undefined), with 2 nM.
Same read-out and setting: then `c1ccc(CN2CCN(CC3COc4ccccc4O3)CC2)cc1` (centres undefined), with 15.8 nM; and `c1ccc(CC2CCN(CC3CSC(c4ccccc4)(c4ccccc4)O3)CC2)cc1` (centres undefined), with 12 nM; and `c1ccc(CN2CCN(CC3COC(C4CCCCC4)(C4CCCCC4)O3)CC2)cc1` (centres undefined), with 3.39 nM.
Same read-out and setting: then `c1ccc(CN2CCN(CC3COC(c4ccccc4)(c4ccccc4)O3)CC2)cc1` (centres undefined), with 1.7 nM; and `c1ccc(CN2CCN(CC3CCC(c4ccccc4)(c4ccccc4)O3)CC2)cc1` (centres undefined), with 87.1 nM; and `c1ccc(CC2CCN(CC3CSC(c4ccccc4)(c4ccccc4)S3)CC2)cc1` (centres undefined), with 15.1 nM.
As to `O[C@@H]1[C@@H](CN2CCC(Cc3ccccc3)CC2)CCC1(c1ccccc1)c1ccccc1` (relative stereo), the Ki is 229 nM.
The same measure, in the same setting: the value for `c1ccc(CC2CCN(CC3COc4ccccc4O3)CC2)cc1` (centres undefined) was 16.6 nM; that for `c1ccc(CN2CCN(CC3CSC(c4ccccc4)(c4ccccc4)O3)CC2)cc1` (centres undefined) was 63.1 nM.
`OCC(CN1CCN(Cc2ccccc2)CC1)OC(c1ccccc1)c1ccccc1` (centres undefined) had a Ki of 11.2 nM.
Still for that read-out and setting: the value for `O=C1C(CN2CCN(Cc3ccccc3)CC2)CCC1(c1ccccc1)c1ccccc1` (centres undefined) was 646 nM; that for `c1ccc(CN2CCN(C[C@@H]3CO[C@@](c4ccccc4)(C4CCCCC4)O3)CC2)cc1` (relative stereo) was 30.9 nM.

Target in the next experiment: not listed separately
Kind of experiment: Displacement of [3H]DTG from sigma-2 receptor in guinea pig brain membranes after 120 mins by liquid scintillation counting method. The class given is cell membranes, Cavia porcellus, Membrane. In outline: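 Nonspecific with 5 µM DTG. Stopped with ice-cold 10 mM Tris pH 8.0, filtered on PEI-soaked GF/B, scintillation counted. Ki from duplicates, three experiments.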
Broadly, the pKi is the Ki on a negative log10 scale, so that one unit is a factor of ten. Regarding `c1ccc(CN2CCN(CCOC(c3ccccc3)c3ccccc3)CC2)cc1`, the pKi was found to be 7.95.
On the same count and under the same terms, the value for `c1ccc(CC2CCN(CC3COC4(CCCCC4)O3)CC2)cc1` (centres undefined) was 7.72.
On the same count and under the same terms, the value for `c1ccc(CN2CCN(CC3COc4ccccc4O3)CC2)cc1` (centres undefined) was 7.55.
Same read-out and setting: the value for `c1ccc(CC2CCN(CC3CSC(c4ccccc4)(c4ccccc4)O3)CC2)cc1` (centres undefined) was 7.55; that for `c1ccc(CN2CCN(CC3COC(C4CCCCC4)(C4CCCCC4)O3)CC2)cc1` (centres undefined) was 8.3; that for `c1ccc(CN2CCN(CC3COC(c4ccccc4)(c4ccccc4)O3)CC2)cc1` (centres undefined) was 8.38.
`c1ccc(CN2CCN(CC3CCC(c4ccccc4)(c4ccccc4)O3)CC2)cc1` (centres undefined) came in with a pKi of 6.65.
Same read-out and setting: then `c1ccc(CC2CCN(CC3CSC(c4ccccc4)(c4ccccc4)S3)CC2)cc1` (centres undefined), with 7.11.
On the same count and under the same terms, then `O[C@@H]1[C@@H](CN2CCC(Cc3ccccc3)CC2)CCC1(c1ccccc1)c1ccccc1` (relative stereo), with 5.05; and `c1ccc(CC2CCN(CC3COc4ccccc4O3)CC2)cc1` (centres undefined), with 7.6.
The same measure, in the same setting: the value for `c1ccc(CN2CCN(CC3CSC(c4ccccc4)(c4ccccc4)O3)CC2)cc1` (centres undefined) was 6.67; that for `OCC(CN1CCN(Cc2ccccc2)CC1)OC(c1ccccc1)c1ccccc1` (centres undefined) was 7.75; that for `O=C1C(CN2CCN(Cc3ccccc3)CC2)CCC1(c1ccccc1)c1ccccc1` (centres undefined) was 4.9.
`c1ccc(CN2CCN(C[C@@H]3CO[C@@](c4ccccc4)(C4CCCCC4)O3)CC2)cc1` (relative stereo): the pKi was determined as 7.75.

Another experiment has as its target T1, 5-hydroxytryptamine receptor 1A (Homo sapiens, UniProt P08908).
T1 sequence (P08908 whole entry): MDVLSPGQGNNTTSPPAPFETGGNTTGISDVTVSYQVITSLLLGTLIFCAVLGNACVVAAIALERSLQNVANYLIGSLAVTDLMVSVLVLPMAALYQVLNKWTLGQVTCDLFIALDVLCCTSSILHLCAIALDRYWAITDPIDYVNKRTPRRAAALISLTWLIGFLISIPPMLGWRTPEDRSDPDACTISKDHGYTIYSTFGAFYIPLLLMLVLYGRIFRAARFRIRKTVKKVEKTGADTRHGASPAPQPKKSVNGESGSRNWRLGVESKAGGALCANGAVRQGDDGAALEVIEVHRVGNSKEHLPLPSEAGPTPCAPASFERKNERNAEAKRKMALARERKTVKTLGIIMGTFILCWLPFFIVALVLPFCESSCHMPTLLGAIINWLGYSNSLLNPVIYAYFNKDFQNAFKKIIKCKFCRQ
Kind of experiment: Displacement of [3H]8-OH-DPAT from human 5-HT1A expressed in human HeLa cells after 30 mins. It is filed as cell-based.
Compound `c1ccc(CN2CCN(CCOC(c3ccccc3)c3ccccc3)CC2)cc1` showed a Ki above 1000 nM.
Still for that read-out and setting: then `c1ccc(CC2CCN(CC3COC4(CCCCC4)O3)CC2)cc1` (centres undefined), with 162 nM; and `c1ccc(CN2CCN(CC3COC(C4CCCCC4)(C4CCCCC4)O3)CC2)cc1` (centres undefined), with above 1000 nM; and `c1ccc(CN2CCN(CC3COC(c4ccccc4)(c4ccccc4)O3)CC2)cc1` (centres undefined), with above 1000 nM.
The same measure, in the same setting: the value for `c1ccc(CN2CCN(CC3CCC(c4ccccc4)(c4ccccc4)O3)CC2)cc1` (centres undefined) was above 1000 nM; that for `c1ccc(CC2CCN(CC3CSC(c4ccccc4)(c4ccccc4)S3)CC2)cc1` (centres undefined) was above 1000 nM.
Compound `O[C@@H]1[C@@H](CN2CCC(Cc3ccccc3)CC2)CCC1(c1ccccc1)c1ccccc1` (relative stereo) had a Ki of 50.1 nM. In other words, the double-digit nanomolar range.
The same measure, in the same setting: the value for `OCC(CN1CCN(Cc2ccccc2)CC1)OC(c1ccccc1)c1ccccc1` (centres undefined) was above 1000 nM.
Take `O=C1C(CN2CCN(Cc3ccccc3)CC2)CCC1(c1ccccc1)c1ccccc1` (centres undefined): the Ki is above 1000 nM.
On the same count and under the same terms, then `c1ccc(CN2CCN(C[C@@H]3CO[C@@](c4ccccc4)(C4CCCCC4)O3)CC2)cc1` (relative stereo), with above 1000 nM.

For the next experiment, the species on record is Cavia porcellus. Briefly: Selectivity ratio of Ki for sigma-1 receptor in guinea pig brain membranes to Ki for sigma-2 receptor in guinea pig brain membranes. The class given is cell membranes.
With `c1ccc(CN2CCN(CCOC(c3ccccc3)c3ccccc3)CC2)cc1`, the Ratio Ki worked out at 1.
On the same count and under the same terms, then `c1ccc(CC2CCN(CC3COC4(CCCCC4)O3)CC2)cc1` (centres undefined), with 10; and `c1ccc(CC2CCN(CC3CSC(c4ccccc4)(c4ccccc4)O3)CC2)cc1` (centres undefined), with 2; and `c1ccc(CN2CCN(CC3COC(C4CCCCC4)(C4CCCCC4)O3)CC2)cc1` (centres undefined), with 2.
For `c1ccc(CN2CCN(CC3COC(c4ccccc4)(c4ccccc4)O3)CC2)cc1` (centres undefined), the Ratio Ki was 3.
Consider `c1ccc(CN2CCN(CC3CCC(c4ccccc4)(c4ccccc4)O3)CC2)cc1` (centres undefined), for which the Ratio Ki came to 3.
On the same count and under the same terms, the value for `c1ccc(CC2CCN(CC3CSC(c4ccccc4)(c4ccccc4)S3)CC2)cc1` (centres undefined) was 5; that for `O[C@@H]1[C@@H](CN2CCC(Cc3ccccc3)CC2)CCC1(c1ccccc1)c1ccccc1` (relative stereo) was 39.
Still for that read-out and setting: the value for `c1ccc(CN2CCN(CC3CSC(c4ccccc4)(c4ccccc4)O3)CC2)cc1` (centres undefined) was 3; that for `OCC(CN1CCN(Cc2ccccc2)CC1)OC(c1ccccc1)c1ccccc1` (centres undefined) was 2.
The same measure, in the same setting: then `O=C1C(CN2CCN(Cc3ccccc3)CC2)CCC1(c1ccccc1)c1ccccc1` (centres undefined), with 20.
With `c1ccc(CN2CCN(C[C@@H]3CO[C@@](c4ccccc4)(C4CCCCC4)O3)CC2)cc1` (relative stereo), the Ratio Ki was determined as 1.

For another experiment, the system named is HeLa. Kind of experiment: Selectivity ratio of Ki for sigma-1 receptor in guinea pig brain membranes to Ki for human 5-HT1A expressed in human HeLa cells. The class given is cell-based.
Regarding `c1ccc(CN2CCN(CCOC(c3ccccc3)c3ccccc3)CC2)cc1`, the Ratio Ki was above 89.
Still for that read-out and setting: the value for `c1ccc(CC2CCN(CC3COC4(CCCCC4)O3)CC2)cc1` (centres undefined) was 81; that for `c1ccc(CC2CCN(CC3CSC(c4ccccc4)(c4ccccc4)O3)CC2)cc1` (centres undefined) was above 83.
`c1ccc(CN2CCN(CC3COC(C4CCCCC4)(C4CCCCC4)O3)CC2)cc1` (centres undefined): the Ratio Ki is above 29.
On to `c1ccc(CN2CCN(CC3COC(c4ccccc4)(c4ccccc4)O3)CC2)cc1` (centres undefined), for which the Ratio Ki was above 589.
On the same count and under the same terms, the value for `c1ccc(CN2CCN(CC3CCC(c4ccccc4)(c4ccccc4)O3)CC2)cc1` (centres undefined) was above 11.
On the same count and under the same terms, then `c1ccc(CC2CCN(CC3CSC(c4ccccc4)(c4ccccc4)S3)CC2)cc1` (centres undefined), with above 66.
On the same count and under the same terms, then `O[C@@H]1[C@@H](CN2CCC(Cc3ccccc3)CC2)CCC1(c1ccccc1)c1ccccc1` (relative stereo), with 0.21; and `c1ccc(CN2CCN(CC3CSC(c4ccccc4)(c4ccccc4)O3)CC2)cc1` (centres undefined), with above 16.
With `OCC(CN1CCN(Cc2ccccc2)CC1)OC(c1ccccc1)c1ccccc1` (centres undefined), the Ratio Ki is above 89.
Take `O=C1C(CN2CCN(Cc3ccccc3)CC2)CCC1(c1ccccc1)c1ccccc1` (centres undefined): the Ratio Ki was above 1.5.
On the same count and under the same terms, the value for `c1ccc(CN2CCN(C[C@@H]3CO[C@@](c4ccccc4)(C4CCCCC4)O3)CC2)cc1` (relative stereo) was above 56.

The test system of a further experiment is HeLa. Briefly: Selectivity ratio of Ki for sigma-2 receptor in guinea pig brain membranes to Ki for human 5-HT1A expressed in human HeLa cells. The class given is cell-based.
Consider `c1ccc(CN2CCN(CCOC(c3ccccc3)c3ccccc3)CC2)cc1`, for which the Ratio Ki is above 89.
On the same count and under the same terms, then `c1ccc(CC2CCN(CC3COC4(CCCCC4)O3)CC2)cc1` (centres undefined), with 81; and `c1ccc(CC2CCN(CC3CSC(c4ccccc4)(c4ccccc4)O3)CC2)cc1` (centres undefined), with above 83; and `c1ccc(CN2CCN(CC3COC(C4CCCCC4)(C4CCCCC4)O3)CC2)cc1` (centres undefined), with above 29.
On the same count and under the same terms, then `c1ccc(CN2CCN(CC3COC(c4ccccc4)(c4ccccc4)O3)CC2)cc1` (centres undefined), with above 589; and `c1ccc(CN2CCN(CC3CCC(c4ccccc4)(c4ccccc4)O3)CC2)cc1` (centres undefined), with above 11.
Still for that read-out and setting: then `c1ccc(CC2CCN(CC3CSC(c4ccccc4)(c4ccccc4)S3)CC2)cc1` (centres undefined), with above 66; and `O[C@@H]1[C@@H](CN2CCC(Cc3ccccc3)CC2)CCC1(c1ccccc1)c1ccccc1` (relative stereo), with 0.21; and `c1ccc(CN2CCN(CC3CSC(c4ccccc4)(c4ccccc4)O3)CC2)cc1` (centres undefined), with above 16.
On to `OCC(CN1CCN(Cc2ccccc2)CC1)OC(c1ccccc1)c1ccccc1` (centres undefined), for which the Ratio Ki was above 89.
On the same count and under the same terms, then `O=C1C(CN2CCN(Cc3ccccc3)CC2)CCC1(c1ccccc1)c1ccccc1` (centres undefined), with above 1.5; and `c1ccc(CN2CCN(C[C@@H]3CO[C@@](c4ccccc4)(C4CCCCC4)O3)CC2)cc1` (relative stereo), with above 56.
